Source: paper PMC2949545 (Environment international, 2010)
Values joined by “and” are separate entries in the source; they are usually repeats but may differ in a detail not shown here. Equal entries are not always repeated. Where two headings read alike, the source gives them in different places.

Columns and labels:
F344 BigBlue rats [1] = assay: Histological analysis of spleen, lung and liver; assay type: in vivo; conditions: animal 1 – 4
Procedure, shortened: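 In both genders, frozen tissue sampled at PND75 sacrifice (4 weekly i.p. doses, 4 rats/group) was cut into four-micron sections. Sections were stained with hematoxylin/eosin and examined by light microscopy for histological anomalies in each animal.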

F344 BigBlue rats [2] = conditions: Male; animal 1 – 4; previously reported; ref Lehmann et al. 2007; Maddox et al. 2008; cited from earlier work
LacI gene [3] = assay: BigBlue lacI mutant and mutation frequency analysis, female liver; assay type: in vivo, F344 BigBlue rats; conditions: for Mutants per 10^6 plaques (mutant frequency): 4 weekly i.p. injections, sacrifice PND75; for Mutation Frequency (MF) ± SE (corrected) / Number of Mutations (corrected): after sequencing; for Number of Mutations (corrected): duplicates and non-mutants excluded
Procedure, shortened: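 Female F344 BigBlue rats (lacI transgene), 4/group, got i.p. test compound, positive control or corn oil (5 ml/kg) weekly on PND 37, 44, 51, 58 and were killed on PND75. Genomic DNA from 50 mg central liver was lambda-packaged, infected into E. coli and plated in X-gal top agar overnight. Blue plaques were counted, with >100,000 pfu/animal. Mutant frequency = blue plaques/pfu, per 10^6 ± SE.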

LacI = conditions: male livers; control 19%; ref Lehmann et al. 2007; cited from earlier work
LacI gene [4] = assay: LacI gene sequencing, type of mutations; assay type: in vivo, F344 BigBlue rats; conditions: female liver; for Deletions, distinct mutations / Insertions, distinct mutations / Transitions, distinct mutations / Transversions, distinct mutations: number
[5] = ref Espandiari et al. 2004; cited from earlier work
F344 BigBlue rats [6] = assay: Organ weights normalized to body weight; assay type: in vivo; conditions: versus corn oil controls
Procedure, shortened: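 Rats of both genders, 4/group, were given 4 weekly i.p. doses in corn oil and killed on PND75 by CO2 then cervical dislocation. Liver and other organs were excised and weighed, and weights were expressed as g per 100 g body weight. ANOVA used treatment, gender and their interaction.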

liver mRNA = assay: Gene expression analysis of female liver RNA; assay type: in vivo, F344 BigBlue rats; conditions: for number of unique genes significantly changed: p < 0.0001 and fold change > 5 versus corn oil control, pooled RNA
[7] = Body weight gain during the study period; assay type: in vivo, F344 BigBlue rats; conditions: for effect on weight gain compared to control: either gender
Sprague Dawley rat = conditions: female Sprague Dawley rats; ref http://ntp.niehs.nih.gov/; cited from earlier work
[8] = versus corn oil control, up-regulated

## Oc1ccc(-c2ccc(Cl)cc2)cc1 [4′-OH-PCB3]
F344 BigBlue rats [1]; Female
  Organ Pathology, LIVER: rare acidophilic bodies, but 3 of 4 animals had patchy hepatocellular necrosis and chronic inflammation and 1: Rare acidophilic bodies with patchy hepatocellular necrosis and chronic inflammation. 2 + 3: Rare acidophilic bodies with patchy hepatocellular necrosis and chronic inflammation. 4: Scattered acidophilic bodies with dilated sinusoids.
  Organ Pathology, LUNG: 1: Minimal acute inflammation 2: Almost normal with focal perivascular lymphocytes. 3: No abnormality. 4: Patchy bronchopneumonia with early ARDS. Perivascular lymphocytes increased
  Organ Pathology, SPLEEN: 1 – 4: Reduced mantle
F344 BigBlue rats [1]; Male
  Organ Pathology, SPLEEN: 1: No abnormality 2 + 3: Reduced mantle with focally increased neutrophils. 4: Reduced mantle with focally increased neutrophils with red pulp congestion.
F344 BigBlue rats [2]
  Organ Pathology, LIVER: all four male 4′-OH-PCB3 livers showed dilated sinosoids and 1: dilated sinusoids, rare acidophil body. No obvious inflammation. 2, 3, and 4: dilated sinusoids,. Focal lymphocyte cluster with rare acidophil body. Minimal portal tract inflammation.
  Organ Pathology, LUNG: 1 + 2: No abnormality. 3 + 4: Minimal perivascular lymphocytes.
LacI gene [3]
  significance of the increase in mutation frequency compared to control: neither PCB3 (p=0.429) nor 4′-OH-PCB3 (p=0.581) increased the mutation frequency significantly
  Mutants per 10^6 plaques (mutant frequency): 27.3 per 10^6 plaques
  Mutation Frequency (MF) ± SE (corrected): 27.2 ± 6.6 per 10^6 pfu
  Number of Mutations (corrected): 19
LacI
  frameshift mutations, % of mutations: 22%
LacI gene [4]
  Deletions, % of total: 12%
  Insertions, % of total: 24%
  Transitions, % of total: 35%
  Transversions, % of total: 29%
  Deletions, distinct mutations: 2
  Insertions, distinct mutations: 4
  Transitions, distinct mutations: 6
  Transversions, distinct mutations: 5
LacI gene [4]; solvent controls 18%
  frameshift mutations (deletions and insertions), % of all mutations: 36%
[5]
  result in the modified Solt-Farber Initiation Protocol: positive
F344 BigBlue rats [6]
  impact on liver, lung and spleen weights: no statistically significant impact
Liver mRNA
  number of unique genes significantly changed: 157
Liver mRNA; versus corn oil control, down
  cul1 (cullin 1) expression change: 36.3 fold
  ei24 (etoposide induced 2.4 mRNA) expression change: 28.1 fold
Liver mRNA; versus corn oil control, down-regulated
  cyp2b2 expression change: ~19 fold
Liver mRNA; versus corn oil control, up
  aqp2 (aquaporin 2) expression change: 6.6 fold
  bnip3l (BCL2/adenovirus E1B interacting protein 3-like) expression change: 5.8 fold
  kdr (kinase insert domain protein receptor) expression change: 6.4 fold
  sh3glb1 (SH3-domain GRB2-like endophilin B1) expression change: 6.3 fold
  stat1 (signal transducer and activator of transcription 1) expression change: 10.6 fold
  syvn1 (synovial apoptosis inhibitor 1) expression change: 26.7 fold
Liver mRNA; [8]
  Cyp2j4 expression change: 8.8 fold
  sult1b1 (sulfotransforase 1b1) expression change: ~7 fold
[7]; Female, control 80.7 ± 7.42
  Weight Gain (average ± StDev): 85.3 ± 4.13 gram
[7]; Male, control 159.7 ± 7.63
  Weight Gain (average ± StDev): 129.6 ± 17.50 gram
[7]
  effect on weight gain compared to control: Neither PCB3 nor 4′-OH-PCB3 had a significant effect on weight gain in either gender

## Clc1ccc(-c2ccccc2)cc1 [PCB3, 4-chlorobiphenyl]
F344 BigBlue rats [1]; Female
  Organ Pathology, LIVER: all female PCB3 livers had acidophilic bodies and two animals also showed patchy hepatocellular necrosis and 1 + 2: Scattered acidophilic bodies 3: Centrilobular acidophilic bodies and patchy hepatocellular necrosis. 4: Centrilobular acidophilic bodies and patchy hepatocellular necrosis.
  Organ Pathology, LUNG: 1: Focal acute inflammation 2: Minimal acute inflammation with areas of atelectasis 3: Minimal acute inflammation 4: Patchy bronchopneumonia with early ARDS. Perivascular lymphocytes increased.
  Organ Pathology, SPLEEN: No abnormality
F344 BigBlue rats [1]; Male
  Organ Pathology, SPLEEN: No abnormality
LacI gene [3]
  significance of the increase in mutation frequency compared to control: neither PCB3 (p=0.429) nor 4′-OH-PCB3 (p=0.581) increased the mutation frequency significantly
  Mutants per 10^6 plaques (mutant frequency): 30.3 per 10^6 plaques
  Mutation Frequency (MF) ± SE (corrected): 30.3 ± 17.9 per 10^6 pfu
  Number of Mutations (corrected): 15
LacI gene [4]
  Deletions, % of total: 7%
  Insertions, % of total: 20%
  Total Mutations: 15
  Transitions, % of total: 53%
  Transversions, % of total: 20%
  Deletions, distinct mutations: 1
  Insertions, distinct mutations: 3
  Transitions, distinct mutations: 8
  Transversions, distinct mutations: 3
F344 BigBlue rats [6]
  impact on liver, lung and spleen weights: no statistically significant impact
Liver mRNA
  number of unique genes significantly changed: 86
Liver mRNA; versus corn oil control
  CYP mRNA in the liver: No CYP mRNA increase
Liver mRNA; versus corn oil control, up
  Jun expression change: 55.9 fold
  avpr1a (arginine vasopressin receptor 1A) expression change: 7.3 fold
  cfdp1 (craniofacial development protein 1) expression change: 6.2 fold
  cps1 (carbamoyl-phosphate synthetase 1) expression change: 6.7 fold
  hmox1 (heme oxygenase 1) expression change: 5.8 fold
  kdr (kinase insert domain protein receptor) expression change: 5.5 fold
  lrrc59 (leucine rich repeat containing 59) expression change: 33.1 fold
  mbd2 (Methyl-CpG-binding protein) expression change: 6.9 fold
  mrpl23 (mitochondrial ribosomal protein L23) expression change: 223.3 fold
Liver mRNA; [8]
  sult1b1 (sulfotransforase 1b1) expression change: ~7 fold
[7]; Female, control 80.7 ± 7.42
  Weight Gain (average ± StDev): 79.6 ± 4.51 gram
[7]; Male, control 159.7 ± 7.63
  Weight Gain (average ± StDev): 146.1 ± 7.99 gram
[7]
  effect on weight gain compared to control: Neither PCB3 nor 4′-OH-PCB3 had a significant effect on weight gain in either gender

## Clc1ccc(-c2cc(Cl)c(Cl)cc2Cl)cc1Cl [PCB 118, 2,3′,4,4′,5-pentachloro-biphenyl]
Sprague Dawley rat
  carcinogenicity in chronic carcinogenicity studies: clear evidence

## Clc1ccc(-c2cc(Cl)c(Cl)c(Cl)c2)cc1Cl [PCB 126, 3,3′,4,4′,5-pentachlorobiphenyl]
Sprague Dawley rat
  carcinogenicity in chronic carcinogenicity studies: clear evidence
